Measurements gathered from unrelated publications.
Compare with care: the assays were run in different laboratories.
Target: MAP/microtubule affinity-regulating kinase 4 (MARK4, Homo sapiens, UniProt Q96L34)
Read-out: enzyme activity
Action: inhibitor
One construct used (Q96L34 1-752): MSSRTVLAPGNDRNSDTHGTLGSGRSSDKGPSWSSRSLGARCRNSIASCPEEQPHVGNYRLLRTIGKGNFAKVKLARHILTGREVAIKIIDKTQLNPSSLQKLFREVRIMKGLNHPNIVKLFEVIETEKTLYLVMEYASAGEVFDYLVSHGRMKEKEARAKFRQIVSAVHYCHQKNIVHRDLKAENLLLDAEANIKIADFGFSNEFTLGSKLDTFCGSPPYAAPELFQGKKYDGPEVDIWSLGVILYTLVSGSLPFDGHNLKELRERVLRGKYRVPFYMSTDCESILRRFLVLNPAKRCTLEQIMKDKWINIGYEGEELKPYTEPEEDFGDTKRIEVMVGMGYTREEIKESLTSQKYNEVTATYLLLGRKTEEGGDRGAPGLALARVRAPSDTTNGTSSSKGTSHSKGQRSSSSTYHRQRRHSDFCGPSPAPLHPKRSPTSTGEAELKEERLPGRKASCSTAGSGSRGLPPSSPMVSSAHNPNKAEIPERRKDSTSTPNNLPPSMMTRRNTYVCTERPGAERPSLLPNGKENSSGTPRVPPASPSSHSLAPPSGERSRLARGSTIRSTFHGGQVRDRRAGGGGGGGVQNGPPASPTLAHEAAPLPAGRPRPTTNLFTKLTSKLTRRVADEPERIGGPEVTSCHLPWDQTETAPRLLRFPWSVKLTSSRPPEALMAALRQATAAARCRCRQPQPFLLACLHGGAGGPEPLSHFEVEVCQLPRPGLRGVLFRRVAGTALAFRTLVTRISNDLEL

SMILES	technique	tested at	remaining activity
CC(C)(C)c1nc2c(s1)c1nc(N)ncc1c1ccc(NS(=O)(=O)c3c(F)cccc3F)c(F)c12	radiometric	1 µM	88%
COc1cc(Cl)c(C(=O)N[C@@H](CN[C@H]2CC[C@@H](N)CC2)Cc2ccc(C#N)cc2)cc1-c1ccc(CN[C@H](C)c2ccc(C)cc2)o1		1 µM	91%
O=C(Nc1cnn(-c2csc(C(=O)NC3COC3)c2)c1)Nc1c(F)cccc1Cl		5 µM	97.9%
Cc1nn(CC(F)(F)F)cc1Nc1ncc(C2CC2)c(NCCc2c[nH]cn2)n1	radiometric	1 µM	88%
CC(C)(O)[C@H]1CC[C@H](Nc2ccc3ncc(-c4cccc(C(F)(F)F)c4)n3n2)CC1		1 µM	97.8%
Cc1ccc(C(=O)Nc2ccc(CN3CCN(C)CC3)c(C(F)(F)F)c2)cc1C#Cc1cnc2cccnn12		23.5 nM	94%
Cc1ccc(Nc2nccc(N(C)c3ccc4c(C)n(C)nc4c3)n2)cc1S(N)(=O)=O		0.5 µM	98%
NS(=O)(=O)c1ccc(CNc2ccnc(Nc3cccc(NC(=O)N4CCCC4)c3)n2)cc1	radiometric	1 µM	99%
FC(F)c1nc2ccccc2n1-c1nc(N2CCOCC2)nc(N2CCOCC2)n1		10 µM	89%
Cc1nn(CC(F)(F)F)cc1Nc1nccc(NCc2ccc(S(N)(=O)=O)cc2)n1	radiometric	1 µM	101%
Cn1c(=O)n(-c2ccc(C(C)(C)C#N)cc2)c2c3cc(-c4cnc5ccccc5c4)ccc3ncc21		10 µM	81%
Cc1nn(CC(F)(F)F)cc1Nc1nccc(NCCCNC(=O)C2CCC2)n1	radiometric	1 µM	113%
Cc1sc(C(=O)NC2COC2)cc1-n1cc(NC(=O)Nc2c(F)cccc2Cl)cn1		10 µM	108%
COc1cc(Nc2cnc(C#N)c(O[C@H](C)CN(C)C)n2)ncc1-c1cnn(C)c1	radiometric	1 µM	105%
CC(C)(C)c1nc(-c2cccc(NS(=O)(=O)c3c(F)cccc3F)c2F)c(-c2ccnc(N)n2)s1	radiometric	1 µM	84%
Brc1cnc(Nc2cccc(CN3CCOCC3)c2)nc1NCCc1c[nH]cn1	radiometric	1 µM	3%
